Assay results from ChEMBL document CHEMBL5042484, “Design of SARS-CoV-2 PLpro Inhibitors for COVID-19 Antiviral Therapy Leveraging Binding Cooperativity” (J Med Chem, 2022).
Active and inactive are the calls of the source. The calls are words filed in the database; no cut-off is given here.

Assays:
[1] = Inhibition of SARS-CoV-2 PLpro; design: species or system Severe acute respiratory syndrome coronavirus 2
A549 [2] = test: Cytotoxicity against human A549 cells overexpressing ACE2 receptor assessed as cell viability at < 30 uM incubated for 48 hrs by Cell Titer-Glo luminescent assay; type: toxicity, cell-based; conditions: a549, 48 h
[3] = tested on: Severe acute respiratory syndrome coronavirus 2; test: Inhibition of SARS-CoV-2 PLpro assessed as viral PLpro-mediated deubiquitination using Ub-AMC as substrate at 30 uM preincubated for 10 mins followed by substrate addition measured for 15 mins by fluorescence plate reader assay
Method in brief: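 Run like the RLRGG-AMC PLpro assay (HEPES pH 7.5 buffer, 10 min preincubation, 15 min fluorescence read), but with 80 nM PLpro and 0.5 µM Ub-AMC as substrate.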

A549 [4] = test: Cytotoxicity against human A549 cells overexpressing ACE2 receptor assessed as cell viability at <50 uM incubated for 48 hrs by Cell Titer-Glo luminescent assay; type: toxicity, cell-based; conditions: a549, 48 h
A549 [5] = test: Cytotoxicity against human A549 cells overexpressing ACE2 receptor assessed as cell viability at 100 uM incubated for 48 hrs by Cell Titer-Glo luminescent assay; type: toxicity, cell-based; conditions: a549, 48 h
[6] = tested on: Severe acute respiratory syndrome coronavirus 2; test: Inhibition of SARS-CoV-2 PLpro assessed as viral PLpro-mediated deISGylation using ISG-15-AMC as substrate at 30 uM preincubated for 10 mins followed by substrate addition measured for 15 mins by fluorescence plate reader assay
Method in brief: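 Run like the RLRGG-AMC PLpro assay (HEPES pH 7.5 buffer, 10 min preincubation, 15 min fluorescence read), but with 4 nM PLpro and 0.5 µM ISG15-AMC as substrate.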

[7] = Binding affinity to […] sensor chip immobilized His-tagged SARS-CoV-2 PLpro assessed as equilibrium dissociation constant by surface plasmon resonance analysis; design: species or system Severe acute respiratory syndrome coronavirus 2
[8] = Inhibition of SARS-CoV-2 PLpro using Z-RLRGG-AMC as substrate preincubated for 10 mins followed by substrate addition measured for 15 mins by fluorescence plate reader assay; design: species or system Severe acute respiratory syndrome coronavirus 2
[9] = Drug concentration in C57BL/6J mouse plasma at 50 mg/kg, ip measured from 0.5 to 5 hrs by analytical analysis; type: ADME, organism-based; conditions: in vivo, time 0.5-5 hrs
A549 [10] = test: Cytotoxicity against human A549 cells overexpressing ACE2 receptor assessed as cell viability at <10 uM incubated for 48 hrs by Cell Titer-Glo luminescent assay; type: toxicity, cell-based; conditions: a549, 48 h

## COC(=O)/C=C/CNC(=O)CNC(=O)[C@H](CN)NC(=O)[C@H](CCc1nc2ccccc2s1)NC(C)=O
[1]
  IC50: 50 µM

## COC(=O)/C=C/CNC(=O)CNC(=O)[C@H](CN)NC(=O)[C@H](CCc1ccc(O)cc1)NC(C)=O
[1]
  IC50: 50 µM

## Cc1ccc(NC2CNC2)cc1C(=O)N[C@H](C)c1cccc(-c2ccc(CNC3CCCC3)s2)c1
A549 [2]
  Activity: Non-Toxic
[3]
  inhibition: Active
A549 [4]
  Activity: Non-Toxic
A549 [5]
  Activity: Toxic
[6]
  inhibition: Active
[7]
  Kd: 0.235 µM

## CNC(=O)C[C@@H](NC(=O)c1cc(N(C)C2CNC2)ccc1C)c1cccc2ccccc12
[8]
  IC50: Not Active
[7]
  Kd: > 1000 µM

## Cc1ccc(N)cc1C(=O)N[C@H](CCO)c1cccc2ccccc12
[8]; read-out: IC50
  IC50: 100 µM

## Cc1ccc(N)cc1C(=O)N[C@H](C)c1cccc2ccccc12
[3]
  inhibition: Active
[6]
  inhibition: Active

## Cc1ccc(NC2CNC2)cc1C(=O)N[C@H](C)c1cccc(-c2ccc(CN3CCCC3)s2)c1
A549 [2]
  Activity: Non-Toxic
[3]
  inhibition: Active
[9]
  concentration: 12 µM
A549 [5]
  Activity: Toxic
[6]
  inhibition: Active
A549 [10]
  Activity: Non-Toxic

## Cc1ccc(NC2CNC2)cc1C(=O)N[C@H](C)c1cccc2ccccc12
[3]
  inhibition: Active
[6]
  inhibition: Active

## Cc1ccc(NC2CNC2)cc1C(=O)N[C@H](C)c1cccc(-c2cccs2)c1 (single isomer, unassigned)
[3]
  inhibition: Active
[6]
  inhibition: Active
